These results are taken from ChEMBL document CHEMBL1765001, “Synthesis and pharmacological evaluation of thieno[2,3-b]pyridine derivatives as novel c-Src inhibitors” (Bioorg Med Chem, 2011).

Assay [1] concerns the target T1, Proto-oncogene tyrosine-protein kinase Src (Homo sapiens, UniProt P12931). The assay is described as follows: Inhibition of c-SRC assessed as residual activity using KVEKIGEGYYGVVYK as peptide substrate after 20 mins by scintillation counting. In a few lines:
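Radiometric kinase assay: Src kinase ([…] stock diluted to 200 nM in kinase buffer) with peptide substrate (370 µM stock) and inhibitor from 10% DMSO dilution, in buffer with MgCl2, EDTA, DTT; started with 40 µM ATP plus 33P-γ-ATP, 20 min at 30 °C; stopped with 0.85% orthophosphoric acid, phosphocellulose filter capture, scintillation count. IC50 from sigmoidal variable-slope fit of mean data, at least two determinations; DMSO negative control.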

For assay [2], the target named is T1, Proto-oncogene tyrosine-protein kinase Src. Description: Inhibition of c-SRC in human HCT116 cells assessed as phosphorylated FAK level after 5 hrs by Western blot assay. The format is cell-based. Particulars: HCT-116. In a few lines:
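HCT116 colon carcinoma cells seeded overnight, serum-starved, treated with inhibitors 5 h at 3 and 10 µM final; lysed in 2X Laemmli buffer, gradient SDS-PAGE, PVDF transfer. Phospho-FAK by anti-pTyr861, total FAK on separate blot; ratio by film densitometry.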

Assay [3] shares this target. The assay is described as follows: Inhibition of c-SRC in EGF-stimulated human A431 cells assessed as phosphorylated STAT3 level by Western blot assay. The format is cell-based. To be noted: A-431. In outline:
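A431 epidermoid carcinoma cells starved overnight, stimulated 10 min with EGF (100 ng/ml), lysed in 2X Laemmli buffer; phospho-STAT3 detected with anti-pTyr705 antibody, total STAT3 on a separate blot; pSTAT3/total STAT3 ratio by densitometry of X-ray films. DMSO with EGF set as 100% phosphorylation; 4-anilinoquinoline-3-carbonitrile positive control.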
(In general: In western blotting, separated proteins are transferred to a membrane and probed.)

Assay [4] has the same target.
The subject of the next assay is Fibroblast. Description: Antitumor activity against Src-transformed fibroblasts xenograft model assessed as tumor growth inhibition at 50 mg/kg, ip after 7 days. In kind it is functional, organism-based. On the set-up: dose 50 mg/kg.

The structures appear in SMILES notation. pIC50: −log10 of the molar value. Calls of active or inactive are those of the source. The rule behind the calls is not given here.

T1 sequence (P12931 2-536 limits assumed): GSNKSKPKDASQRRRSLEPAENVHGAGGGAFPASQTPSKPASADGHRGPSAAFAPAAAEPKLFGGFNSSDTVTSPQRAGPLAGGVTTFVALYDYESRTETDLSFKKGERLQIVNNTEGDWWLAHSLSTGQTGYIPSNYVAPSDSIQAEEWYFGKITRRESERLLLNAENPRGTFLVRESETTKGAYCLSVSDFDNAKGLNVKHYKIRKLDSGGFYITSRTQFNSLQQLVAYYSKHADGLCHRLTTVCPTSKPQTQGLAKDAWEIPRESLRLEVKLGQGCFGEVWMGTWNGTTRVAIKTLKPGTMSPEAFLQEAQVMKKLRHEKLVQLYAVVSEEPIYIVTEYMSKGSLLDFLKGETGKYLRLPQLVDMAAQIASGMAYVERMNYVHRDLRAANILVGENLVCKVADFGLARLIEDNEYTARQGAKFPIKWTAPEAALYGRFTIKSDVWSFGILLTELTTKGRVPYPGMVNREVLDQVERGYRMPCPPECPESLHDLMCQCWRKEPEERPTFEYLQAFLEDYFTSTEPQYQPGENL

On to `Cc1cc(C)c2c(N)c(C(=O)N/N=C/c3cccn3C)sc2n1`, for which the pIC50 (as a rule, the IC50 on a negative log10 scale, so that one unit is a factor of ten) in assay [1] was 6.08. In the case of `Cc1cc(C(F)(F)F)nc2sc(C(=O)N/N=C/c3cncn3C)c(N)c12`, in assay [1], the pIC50 was 6.48. In assay [2], the Activity is more than 10 µM. On the same counts, the results for `CN(C)CCNc1cc(-c2ccccc2)c2c(N)c(C(=O)N/N=C/c3cncn3C)sc2n1` are 7.49 and 3 µM. For `CN(C)CCNc1cc(-c2ccccc2)c2c(N)c(C(=O)N/N=C/c3cccc4ccccc34)sc2n1`, in that order: 6.97 and 3 µM. Consider `Cc1cc(C)c2c(N)c(C(=O)N/N=C/c3cccn3CCN(C)C)sc2n1`, for which, in assay [1], the pIC50 is less than 5.00. Consider `Cc1cc(C)c2c(N)c(C(=O)N/N=C/c3cccc4ccccc34)sc2n1`, for which the pIC50 in assay [1] is 6.57. In assay [3], the Activity amounted to 10 µM.

With `CCCc1cc(NCCN(C)C)nc2sc(C(=O)N/N=C/c3cccn3C)c(N)c12`, the negative-log IC50 (pIC50) in assay [1] is 7.20. Moreover, in assay [2], the Activity was found to be 10 µM. As for `CCCc1cc2c(N)c(C(=O)N/N=C/c3cccn3C)sc2nc1NCCN(C)C`, in assay [1], the pIC50 is 5.68. Same read-out and setting: the result for `Cc1cc(C(F)(F)F)nc2sc(C(=O)N/N=C/c3cccc4ccccc34)c(N)c12` reads 5.87. On to `CN(C)CCNc1cc(Cc2ccccc2)c2c(N)c(C(=O)N/N=C/c3cccn3C)sc2n1`, for which the pIC50 in assay [1] is 7.40. For the same molecule, the Activity in assay [2] stood at 3 µM.

As to `Cc1cc(NCCN(C)C)nc2sc(C(=O)N/N=C/c3cccn3C)c(N)c12`, in assay [1], the negative-log IC50 (pIC50) was 6.61. In assay [2], the Activity turned out to be 10 µM.

Regarding `Nc1c(C(=O)N/N=C/c2cccc3ccccc23)sc2ncccc12`, in assay [1], the negative logarithm of the IC50 (pIC50) is less than 5.00. On to `CN(C)CCNc1nc2sc(C(=O)N/N=C/c3cccn3C)c(N)c2cc1Cc1ccccc1`, for which, in assay [1], the pIC50 was 5.41. For the molecule `CN(C)CCNc1cc(-c2ccccc2)c2c(N)c(C(=O)N/N=C/c3cccn3C)sc2n1`, in assay [1], the negative-log IC50 (pIC50) was 7.17. In addition, in assay [2], the Activity was 3 µM.

For `Cc1cc(C)c2c(N)c(C(=O)N/N=C/c3cncn3C)sc2n1`, the pIC50 in assay [1] is 6.11. In addition, in assay [3], the Activity was more than 10 µM. As to `O=C(Cc1ccc(-c2ccc(OCCN3CCOCC3)cc2)cn1)NCc1ccccc1` [TIRBANIBULIN], the negative-log IC50 (pIC50) in assay [4] was 7.70. With `Cn1cncc1/C=N/NC(=O)c1sc2ncccc2c1N`, the negative logarithm of the IC50 (pIC50) in assay [1] was 5.89. With `Cc1cc(NCCN(C)C)nc2sc(C(=O)N/N=C/c3cccc4ccccc34)c(N)c12`, in assay [1], the pIC50 is 6.64. Moreover, in assay [2], the Activity is more than 10 µM. In the case of `COc1cc(Nc2c(C#N)cnc3cc4cc(OCCN5CCOCC5)c(OC)cc4cc23)c(Cl)cc1Cl`, in the assay with Fibroblast, the result was Active.
